Data from ChEMBL document CHEMBL1795205, “The new 5- or 6-azapyrimidine and cyanuric acid derivatives of l-ascorbic acid bearing the free C-5 hydroxy or C-4 amino group at the ethylenic spacer: CD-spectral absolute configuration determination and biological activity evaluations” (Eur J Med Chem, 2011).
The source made the active and inactive calls. The calls are words filed in the database; no cut-off is given here.

Experiments:
SW-620 [1] = experiment: Induction of cell cycle arrest in human SW620 cells assessed as accumulation at G2/M phase at 1 uM after 24 hrs by flow cytometry (reference value: 10.7 +/- 0.07%); type: functional
SW-620 [2] = experiment: Cytostatic activity against human SW620 cells assessed as inhibition of cell proliferation after 72 hrs by MTT assay; type: functional, cell-based; conditions: SW-620, 72 h
Outline: (§1)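 Monolayer cells grown in DMEM with 10% FBS were seeded on day 0 at 3000–6000 cells/well, set by each line's doubling time. Agents were added the next step in five 10-fold dilutions (0.01–100) for 72 h, with DMSO ≤0.1% and a solvent control. MTT absorbance was converted to percentage growth versus untreated wells on the same plate. Where all PGs exceeded 50, the top concentration was reported as ">". ANOVA/Tukey, p<0.05.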

HeLa [3] = experiment: Induction of cell cycle arrest in human HeLa cells assessed as accumulation at S phase at 5 uM after 24 hrs by flow cytometry relative to control; type: functional
Outline: (§2)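 Cells were seeded at 3×10⁵ per well in 6-well plates and treated after overnight incubation for 24 and 48 h. They were trypsinized, washed three times in PBS, fixed in cold ethanol and stored at −20 °C. Pellets were washed twice in PBS and treated with RNase A at 37 °C for 15 min, then stained with PI for 30 min in the dark. DNA content was measured by flow cytometry.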

MIA PaCa-2 [4] = experiment: Cytostatic activity against human MIAPaCa2 cells assessed as inhibition of cell proliferation after 72 hrs by MTT assay; type: functional, cell-based; conditions: MIA PaCa-2, 72 h; outline: as §1
HeLa [5] = experiment: Induction of cell cycle arrest in human HeLa cells assessed as accumulation at S phase at 1 uM after 24 hrs by flow cytometry relative to control; type: functional; outline: as §2
MIA PaCa-2 [6] = experiment: Induction of cell cycle arrest in human MIAPaCa2 cells assessed as accumulation at S phase at 5 uM after 24 hrs by flow cytometry (reference value: 34.3 +/- 0.07%); type: functional
HeLa [7] = experiment: Induction of cell cycle arrest in human HeLa cells assessed as accumulation at G1 phase at 1 uM after 24 hrs by flow cytometry relative to control; type: functional; outline: as §2
HeLa [8] = experiment: Induction of cell cycle arrest in human HeLa cells assessed as accumulation at S phase at 1 uM after 48 hrs by flow cytometry relative to control; type: functional; outline: as §2
HepG2 = experiment: Cytostatic activity against human HepG2 cells assessed as inhibition of cell proliferation after 72 hrs by MTT assay; type: functional, cell-based; conditions: HepG2, 72 h; outline: as §1
SW-620 [9] = experiment: Induction of cell cycle arrest in human SW620 cells assessed as accumulation at subG1 phase at 5 uM after 48 hrs by flow cytometry (reference value: 0.18 +/- 0.036%); type: functional
MIA PaCa-2 [10] = experiment: Induction of cell cycle arrest in human MIAPaCa2 cells assessed as accumulation at subG1 phase at 5 uM after 48 hrs by flow cytometry (reference value: 0.20 +/- 0.06%); type: functional
SW-620 [11] = experiment: Induction of cell cycle arrest in human SW620 cells assessed as accumulation at G2/M phase at 5 uM after 24 hrs by flow cytometry (reference value: 10.7 +/- 0.07%); type: functional
SW-620 [12] = experiment: Induction of cell cycle arrest in human SW620 cells assessed as accumulation at subG1 phase at 1 uM after 48 hrs by flow cytometry (reference value: 0.18 +/- 0.036%); type: functional
SW-620 [13] = experiment: Induction of cell cycle arrest in human SW620 cells assessed as accumulation at G1 phase at 1 uM after 48 hrs by flow cytometry (reference value: 46.6 +/- 4.88%); type: functional
SW-620 [14] = experiment: Induction of cell cycle arrest in human SW620 cells assessed as accumulation at G2/M phase at 5 uM after 48 hrs by flow cytometry (reference value: 11.9 +/- 2.33%); type: functional
MIA PaCa-2 [15] = experiment: Induction of cell cycle arrest in human MIAPaCa2 cells assessed as accumulation at S phase at 1 uM after 48 hrs by flow cytometry (reference value: 46 +/- 8.13%); type: functional
SW-620 [16] = experiment: Induction of cell cycle arrest in human SW620 cells assessed as accumulation at G2/M phase at 1 uM after 48 hrs by flow cytometry (reference value: 11.9 +/- 2.33%); type: functional
MIA PaCa-2 [17] = experiment: Induction of cell cycle arrest in human MIAPaCa2 cells assessed as accumulation at G2/M phase at 5 uM after 48 hrs by flow cytometry (reference value: 9.35 +/- 0.92%); type: functional
HeLa [18] = experiment: Induction of cell cycle arrest in human HeLa cells assessed as accumulation at G1 phase at 5 uM after 24 hrs by flow cytometry relative to control; type: functional; outline: as §2
MIA PaCa-2 [19] = experiment: Induction of cell cycle arrest in human MIAPaCa2 cells assessed as accumulation at G2/M phase at 1 uM after 48 hrs by flow cytometry (reference value: 9.35 +/- 0.92%); type: functional
HeLa [20] = experiment: Induction of cell cycle arrest in human HeLa cells assessed as accumulation at G1 phase at 5 uM after 48 hrs by flow cytometry relative to control; type: functional; outline: as §2
SW-620 [21] = experiment: Induction of apoptosis in human SW620 cells at 1 to 5 uM after 24 to 48 hrs by annexin V/PI staining; type: functional, cell-based
Outline: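 Cells were seeded on slides, incubated 24 h, then exposed to compound for 24 and 48 h. They were washed with PBS and binding buffer, incubated with annexin-V for 10 min, washed with binding buffer, and stained with PI.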

MIA PaCa-2 [22] = experiment: Induction of cell cycle arrest in human MIAPaCa2 cells assessed as accumulation at S phase at 1 uM after 24 hrs by flow cytometry (reference value: 34.3 +/- 0.07%); type: functional
MIA PaCa-2 [23] = experiment: Induction of cell cycle arrest in human MIAPaCa2 cells assessed as accumulation at G1 phase at 5 uM after 24 hrs by flow cytometry (reference value: 55.4 +/- 0.01%); type: functional
SW-620 [24] = experiment: Induction of cell cycle arrest in human SW620 cells assessed as accumulation at S phase at 1 uM after 24 hrs by flow cytometry (reference value: 37.7 +/- 0.01%); type: functional

## Nc1ncn(C/C=C2\OC(=O)C(OCc3ccccc3)=C2OCc2ccccc2)c(=O)n1
SW-620 [1]
  Activity: 8.15%
SW-620 [2]
  IC50: 5620 nM
HeLa [3]
  Activity: 72.1%
MIA PaCa-2 [4]
  IC50: 920 nM
HeLa [5]
  Activity: 58.8%
MIA PaCa-2 [6]
  Activity: 57.4%
HeLa [7]
  Activity: 29.4%
HeLa [8]
  Activity: 65.6%
HepG2
  IC50: 2720 nM
SW-620 [9]
  Activity: 0.21%
MIA PaCa-2 [10]
  Activity: 0.31%
SW-620 [11]
  Activity: 17.7%
SW-620 [12]
  Activity: 0.05%
SW-620 [13]
  Activity: 23.2%
SW-620 [14]
  Activity: 9.2%
MIA PaCa-2 [15]
  Activity: 64.2%
SW-620 [16]
  Activity: 17.9%
MIA PaCa-2 [17]
  Activity: 10.2%
HeLa [18]
  Activity: 16.5%
MIA PaCa-2 [19]
  Activity: 12.9%
HeLa [20]
  Activity: 23.9%
SW-620 [21]
  Activity: inactive
MIA PaCa-2 [22]
  Activity: 29.5%
MIA PaCa-2 [23]
  Activity: 35.6%
SW-620 [24]
  Activity: 50.5%
